In ChEMBL document CHEMBL3286347, “Evaluation of anti-inflammatory activity of prenylated substances isolated from Morus alba and Morus nigra” (J Nat Prod, 2014):
Calls of active or inactive are those of the source. The calls are words filed in the database; no cut-off is given here.

Assays:
[1] = target: Transcription factor p65 (Homo sapiens) (UniProt Q04206); test: Inhibition of NFkappaB p65 nuclear translocation in LPS-induced human THP1 cells at 1 uM treated 1 hr before LPS challenge measured after 3 hrs using propidium iodide staining by fluorescence microscopic analysis; type: cell-based; settings: THP-1
In short: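 PMA-differentiated THP-1 macrophages in serum-free RPMI (5 × 10^5 cells/mL) pretreated 1 h at 1 μM, then LPS 1 μg/mL final for 3 h; acetone-fixed, BSA-blocked, rabbit anti-p65 overnight at 4 °C, FITC anti-rabbit IgG 1 h, nuclei counterstained with propidium iodide 0.5 μg/mL; p65/nuclear colocalization viewed by fluorescence microscopy; three independent experiments.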

THP-1 [2] = test: Antiinflammatory activity in human THP1 cells assessed as inhibition of TNFalpha secretion at 1 uM treated 1 hr before LPS challenge measured after 24 hrs by ELISA; type: functional, cell-based
In short: (§1)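 THP-1 monocytes (RPMI 1640, 10% FBS, 37 °C, 5% CO2) differentiated to macrophages with PMA; pretreated 1 h with test agent at 1 μM in DMSO (0.1% final); LPS (E. coli 0111:B4) 1 μg/mL added, medium collected after 24 h and stored at −80 °C; secreted cytokine quantified by ELISA; vehicle and non-LPS controls; three independent experiments, mean ± SE.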

THP-1 [3] = test: Cytotoxicity against human THP1 cells after 24 hrs by WST1 assay; type: cell-based; settings: THP-1, 24 h
In short: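 THP-1 monocyte suspension (5 × 10^5 cells/mL) exposed to compounds in DMSO, 30 down to 0.37 μM, DMSO 0.1% final; 24 h at 37 °C, 5% CO2; viability by WST-1 reagent; IC50 calculated from viability curves; triplicate, arithmetic mean ± SE.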

THP-1 [4] = test: Antiinflammatory activity in human THP1 cells assessed as inhibition of IL-1beta secretion at 1 uM treated 1 hr before LPS challenge measured after 24 hrs by ELISA; type: functional, cell-based; in short: as §1
A2780 = test: Cytotoxicity against human A2780 cells; type: cell-based
THP-1 [5] = test: Ratio of prednisone to compound for antiinflammatory activity in human THP1 cells assessed as inhibition of TNFalpha secretion at 1 uM treated 1 hr before LPS challenge measured after 24 hrs by ELISA; type: functional

Sequence of Transcription factor p65 (Homo sapiens) (Q04206 whole entry): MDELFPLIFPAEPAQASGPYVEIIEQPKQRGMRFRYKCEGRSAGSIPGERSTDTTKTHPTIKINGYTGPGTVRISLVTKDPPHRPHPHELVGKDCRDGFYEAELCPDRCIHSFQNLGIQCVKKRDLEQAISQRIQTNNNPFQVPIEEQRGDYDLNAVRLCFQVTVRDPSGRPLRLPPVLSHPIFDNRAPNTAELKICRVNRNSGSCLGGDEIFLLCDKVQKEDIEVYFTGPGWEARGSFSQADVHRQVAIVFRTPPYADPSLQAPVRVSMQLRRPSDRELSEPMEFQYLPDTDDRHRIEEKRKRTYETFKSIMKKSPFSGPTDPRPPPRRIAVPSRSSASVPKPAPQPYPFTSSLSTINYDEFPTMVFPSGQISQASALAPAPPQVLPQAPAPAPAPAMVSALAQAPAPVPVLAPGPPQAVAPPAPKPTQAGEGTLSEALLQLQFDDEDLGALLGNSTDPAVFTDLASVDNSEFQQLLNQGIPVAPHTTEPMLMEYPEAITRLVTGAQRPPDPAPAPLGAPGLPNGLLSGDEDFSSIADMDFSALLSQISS

SMILES	inhibition [1]	inhibition (THP-1 [2])	IC50 (THP-1 [3]) [µM]	inhibition (THP-1 [4])	IC50 (A2780) [µM]	Ratio (THP-1 [5])
CC1(C)C=Cc2c(O)ccc([C@@H]3CC(=O)c4c(O)cc(O)cc4O3)c2O1	Active	Active	> 10	Active	–	–
CC1=C[C@@H]2c3c(O)cc(C=O)cc3OC3(c4ccc(O)c5c4OC(C)(C)C=C5)Oc4cc(O)ccc4[C@@H](C1)[C@H]23 (some centres undefined)	–	–	4.7	–	–	–
CC(C)=CCc1c(O)ccc(C(=O)[C@@H]2[C@@H](c3ccc(O)cc3O)CC(C)=C[C@H]2c2c(O)cc3c(c2O)C(=O)[C@@H]2Oc4cc(O)ccc4[C@]2(CC=C(C)C)O3)c1O	–	–	4	–	–	–
CC(C)=CCc1c(O)ccc([C@@]23Oc4cc(O)ccc4[C@@H]4CC(C)=C[C@@H](c5c(O)cc(-c6cc7ccc(O)cc7o6)cc5O2)[C@H]43)c1O	–	–	–	–	1.2	–
CC(C)=CCc1c(-c2ccc(O)cc2O)oc2cc3c(c(O)c2c1=O)C=CC(C)(C)O3 [CUDRAFLAVONE B]	Active	Active	> 10	inactive	–	–
CC(C)=CCc1c(-c2ccc(O)cc2O)oc2c(CC=C(C)C)c(O)cc(O)c2c1=O [KUWANON C]	–	Active	1.7	Active	–	–
CC(C)=CCC/C(C)=C/Cc1cc(C2CC(=O)c3c(O)cc(O)cc3O2)c(O)cc1O (centres undefined) [KUWANON E]	–	Active	4	Active	–	–
CC(C)=CCc1c(O)cc(-c2cc3ccc(O)cc3o2)cc1O [MORACIN C]	–	–	3.2	inactive	–	–
CC(C)(O)CCc1c(-c2ccc(O)cc2O)oc2c3c(cc(O)c2c1=O)OC(C)(C)C=C3 [MORUSINOL]	Active	Active	4.3	Active	–	2
C[C@@]12C=C(c3c(O)cc(-c4cc5ccc(O)cc5o4)cc3O)C[C@@H](C1)c1ccc(O)cc1O2 [MULBERROFURAN H]	Active	–	3.2	inactive	–	–
COc1c(O)cc2oc(-c3cc(O)cc(O)c3)cc2c1C/C=C(\C)CCC=C(C)C [MULBERROFURAN Y]	–	–	4.8	Active	–	–
